Results on 1 substance are retold here after publication PMC2767302 (Circulation, 2008).

In one data set the test system is plasma cGMP. It counts as in vivo, dog. The note with it: oral 350 μg/kg; normal conscious dogs; n=6. An outline of the steps: (§1)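 Adult male mongrel dogs (15-20 kg) with a femoral arterial port were fed 100 mEq/day sodium for 5 days, with water ad lib and sling acclimation. On the study day they were fasted and kept 30 min in a sling while conscious. Randomized single oral 350 μg/kg dose (conjugate n=5; unconjugated peptide n=6; vehicle n=6). MAP and blood were taken at baseline and 10–240 min. Plasma hBNP and cGMP were measured by radioimmunoassay. Mean ± SEM; repeated-measures ANOVA with Bonferroni.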

For data set [1] the following is noted: native BNP; quoted in the discussion, no reference given; cited from earlier work.
Another data set relates to normal conscious dogs. Kind of data set: Mean arterial pressure after acute oral administration in normal conscious dogs. It counts as in vivo, dog. Conditions: oral 350 μg/kg, n=6, up to 240 min. In a few lines:
as §1

As to “native hBNP: native human B-type natriuretic peptide, 32 amino acid mature form”, the “Plasma cGMP response (in words)” value with plasma cGMP is given as “not statistically different from baseline levels”. The Half life result in data set [1] is “approximately 20 minutes”. Also, in the data set on normal conscious dogs, the “MAP response throughout the study (in words)” value is “did not change”.
